According to ChEMBL document CHEMBL1151801, “Synthesis of new indeno[1,2-e]pyrimido[4,5-b][1,4]diazepine-5,11-diones as potential antitumor agents” (2008):

Legend:
Type in all cases: functional
CAKI-1 = experiment: Antitumor activity against human Caki1 cells after 48 hrs by SRB assay; details: CAKI-1, 48 h
Method in brief: (§1)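 NCI in vitro human tumor cell line screen. Cells were exposed continuously to compound for 48 h at five concentration levels (100, 10, 1.0, 0.1 and 0.01). Growth was estimated by sulforhodamine B protein staining. GI50 is the concentration giving a 50% reduction in net protein increase relative to control cells over the incubation.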

A498 = experiment: Antitumor activity against human A498 cells after 48 hrs by SRB assay; details: A498, 48 h; method in brief: as §1
786-0 = experiment: Antitumor activity against human 786-0 cells after 48 hrs by SRB assay; details: 786-0, 48 h; method in brief: as §1
OVCAR-8 = experiment: Antitumor activity against human OVCAR8 cells after 48 hrs by SRB assay; details: OVCAR-8, 48 h; method in brief: as §1
OVCAR-4 = experiment: Antitumor activity against human OVCAR4 cells after 48 hrs by SRB assay; details: OVCAR-4, 48 h; method in brief: as §1
IGROV-1 = experiment: Antitumor activity against human IGROV1 cells after 48 hrs by SRB assay; details: IGROV-1, 48 h; method in brief: as §1
U-251 = experiment: Antitumor activity against human U251 cells after 48 hrs by SRB assay; details: U-251, 48 h
Method in brief: (§2)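 NCI in vitro human tumor cell line screen. Continuous 48 h drug exposure at five concentrations (100, 10, 1.0, 0.1 and 0.01 µM). Cell growth estimated by sulforhodamine B protein staining. GI50 defined as the concentration giving 50% reduction in net protein increase versus control cells over the incubation.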

SNB-75 = experiment: Antitumor activity against human SNB75 cells after 48 hrs by SRB assay; details: SNB-75, 48 h; method in brief: as §1
ACHN = experiment: Antitumor activity against human ACHN cells after 48 hrs by SRB assay; method in brief: as §1
SF-295 = experiment: Antitumor activity against human SF295 cells after 48 hrs by SRB assay; details: SF-295, 48 h; method in brief: as §1
SF-268 = experiment: Antitumor activity against human SF268 cells after 48 hrs by SRB assay; details: SF-268, 48 h; method in brief: as §1
SW-620 = experiment: Antitumor activity against human SW620 cells after 48 hrs by SRB assay; details: SW-620, 48 h; method in brief: as §2
KM12 = experiment: Antitumor activity against human KM12 cells after 48 hrs by SRB assay; details: KM12, 48 h; method in brief: as §1
HT-29 = experiment: Antitumor activity against human HT-29 cells after 48 hrs by SRB assay; details: HT-29, 48 h; method in brief: as §1
HCT-15 = experiment: Antitumor activity against human HCT15 cells after 48 hrs by SRB assay; details: HCT-15, 48 h; method in brief: as §1
HCT-116 = experiment: Antitumor activity against human HCT116 cells after 48 hrs by SRB assay; details: HCT-116, 48 h; method in brief: as §1
HCC 2998 = experiment: Antitumor activity against human HCC2998 cells after 48 hrs by SRB assay; details: HCC 2998, 48 h; method in brief: as §1
COLO 205 = experiment: Antitumor activity against human COLO205 cells after 48 hrs by SRB assay; details: COLO 205, 48 h; method in brief: as §1
NCI-H522 = experiment: Antitumor activity against human NCI-H522 cells after 48 hrs by SRB assay; details: NCI-H522, 48 h; method in brief: as §1
NCI-H23 = experiment: Antitumor activity against human NCI-H23 cells after 48 hrs by SRB assay; details: NCI-H23, 48 h; method in brief: as §1
NCI-H226 = experiment: Antitumor activity against human NCI-H226 cells after 48 hrs by SRB assay; details: NCI-H226, 48 h; method in brief: as §1
HOP-62 = experiment: Antitumor activity against human HOP62 cells after 48 hrs by SRB assay; details: HOP-62, 48 h; method in brief: as §1
EKVX = experiment: Antitumor activity against human EKVX cells after 48 hrs by SRB assay; method in brief: as §1
A549 = experiment: Antitumor activity against human A549 cells after 48 hrs by SRB assay; details: A549, 48 h; method in brief: as §1
SR = experiment: Antitumor activity against human SR cells after 48 hrs by SRB assay; method in brief: as §1
[1] = Antitumor activity against human […] cells after 48 hrs by SRB assay; method in brief: as §1
MOLT-4 = experiment: Antitumor activity against human MOLT4 cells after 48 hrs by SRB assay; details: MOLT-4, 48 h; method in brief: as §1
K562 = experiment: Antitumor activity against human K562 cells after 48 hrs by SRB assay; details: K562, 48 h; method in brief: as §1
HL-60(TB) = experiment: Antitumor activity against human HL-60(TB) cells after 48 hrs by SRB assay; details: HL-60, 48 h; method in brief: as §1
CCRF-CEM = experiment: Antitumor activity against human CCRF-CEM cells after 48 hrs by SRB assay; method in brief: as §1
UO-31 = experiment: Antitumor activity against human UO31 cells after 48 hrs by SRB assay; details: UO-31, 48 h; method in brief: as §2
PC-3 = experiment: Antitumor activity against human PC3 cells after 48 hrs by SRB assay; details: PC-3, 48 h; method in brief: as §1
DU-145 = experiment: Antitumor activity against human DU145 cells after 48 hrs by SRB assay; details: DU-145, 48 h; method in brief: as §1
MCF7 = experiment: Antitumor activity against human MCF7 cells after 48 hrs by SRB assay; details: MCF7, 48 h; method in brief: as §1
MDA-MB-231 = experiment: Antitumor activity against human MDA-MB-231 cells after 48 hrs by SRB assay; details: MDA-MB-231, 48 h; method in brief: as §1
MDA-MB-435 = experiment: Antitumor activity against human MDA-MB-435 cells after 48 hrs by SRB assay; details: MDA-MB-435, 48 h; method in brief: as §1
BT-549 = experiment: Antitumor activity against human BT549 cells after 48 hrs by SRB assay; details: BT-549, 48 h; method in brief: as §1
T47D = experiment: Antitumor activity against human T47D cells after 48 hrs by SRB assay; method in brief: as §2
[2] = read-out: LC50 (the source's name)

## CSc1nc2c(c(=O)[nH]1)NC1=C(C(=O)c3ccccc31)C(c1ccccc1)N2 (stereo unspecified)
CAKI-1
  GI50: 2.18 µM
  LC50: > 100 µM
A498
  GI50: 2 µM
  LC50: > 100 µM
786-0
  GI50: 6.44 µM
786-0; [2]
  CC50: > 100 µM
OVCAR-8
  GI50: 19.1 µM
  LC50 (concentration causing 50% net cell kill): > 100 µM
OVCAR-4
  GI50: 5.62 µM
OVCAR-4; [2]
  CC50: > 100 µM
IGROV-1
  GI50: 4.54 µM
IGROV-1; [2]
  CC50: > 100 µM
U-251
  GI50: 3.52 µM
U-251; [2]
  CC50: > 100 µM
SNB-75
  GI50: 1.27 µM
  LC50: > 100 µM
ACHN
  GI50: 3.73 µM
ACHN; [2]
  CC50: > 100 µM
SF-295
  GI50: 1.91 µM
SF-295; [2]
  CC50: > 100 µM
SF-268
  GI50: 4.55 µM
SF-268; [2]
  CC50: > 100 µM
SW-620
  GI50: 2.92 µM
  LC50: > 100 µM
KM12
  GI50: 2.27 µM
KM12; [2]
  CC50: > 100 µM
HT-29
  GI50: 2.97 µM
  LC50: > 100 µM
HCT-15
  GI50: 2.8 µM
  LC50 (concentration killing 50% of starting cells): > 100 µM
HCT-116
  GI50: 4.21 µM
  LC50 (50% lethal concentration): > 100 µM
HCC 2998
  GI50: 6.75 µM
HCC 2998; [2]
  CC50: > 100 µM
COLO 205
  GI50: 3.53 µM
COLO 205; [2]
  CC50: > 100 µM
NCI-H522
  GI50: 1.41 µM
NCI-H522; [2]
  CC50: > 100 µM
NCI-H23
  GI50: 5.82 µM
  LC50: > 100 µM
NCI-H226
  GI50: 4.2 µM
  LC50: > 100 µM
HOP-62
  GI50: 5.37 µM
HOP-62; [2]
  CC50: > 100 µM
EKVX
  GI50: 12.8 µM
EKVX; [2]
  CC50: > 100 µM
A549
  GI50: 6.98 µM
A549; [2]
  CC50: > 100 µM
SR
  GI50: 1.51 µM
  LC50 (concentration killing 50% of cells): > 100 µM
[1]
  GI50: 3.01 µM
  LC50: > 100 µM
MOLT-4
  GI50: 5.24 µM
  LC50: > 100 µM
K562
  GI50: 1.27 µM
  LC50: > 100 µM
HL-60(TB)
  GI50: 2.51 µM
  LC50: > 100 µM
CCRF-CEM
  GI50: 5.92 µM
CCRF-CEM; [2]
  CC50: > 100 µM
UO-31
  GI50: 5.23 µM
UO-31; [2]
  CC50: > 100 µM
PC-3
  GI50: 3.64 µM
PC-3; [2]
  CC50: > 100 µM
DU-145
  GI50: 13.4 µM
DU-145; [2]
  CC50: > 100 µM
MCF7
  GI50: 2.4 µM
  LC50 (concentration causing 50% net cell kill): > 100 µM
MDA-MB-231
  GI50: 4.09 µM
  LC50 (lethal concentration, 50% net cell kill): > 100 µM
MDA-MB-435
  GI50: 0.49 µM
  LC50: > 100 µM
BT-549
  GI50: 5.35 µM
BT-549; [2]
  CC50: > 100 µM
T47D
  GI50: 4.61 µM
T47D; [2]
  CC50: > 100 µM
